NR3A LBD binder: modulates the human NR3A ligand-binding domain; NR3A LBD differential scanning fluorimetry, Tm shift; 0% = protein alone, 100% = glycine-bound protein; Tm shift relative to glycine control, % at 25 µM; hit rate 2.5% among 340,000; AID 1259313;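 active = melting temperature shift of at least 10% of the positive control shift, at one fixed dose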
Arrestin-AP2 inh: human beta-arrestin and AP2 interaction inhibition; FITC-arrestin peptide / GST-AP2 beads, flow cytometry; AP2 beta2 appendage carries R879A mutation; inhibition, % at 10 µM; hit rate 0.31% among 340,000; AID 504490;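 active = inhibition above a set limit, near 3 SD of compounds lacking own fluorescence, cut at about 54% in these data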;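 also: plate controls were DMSO wells for no effect and 5 µM unlabelled arrestin peptide for full effect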
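System: GST-AP2 R879A glutathione beads. Medium: PBS with 0.05% Tween 20 and 0.1% BSA. Also added: FITC-arrestin peptide, 50 nM. Incubation: 12 min plus 1 h, RT. Measured by: high-throughput flow cytometry of beads, ex 488, em 535 nm. Evaluation: percent drop in bead-associated FITC signal.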
SENP1 inh: SENP1 (human) catalytic domain inhibition | hit rate 0.21% among 360,000 | inhibition, % at 10 µM | recombinant SENP1 catalytic domain, CyPet-SUMO1-YPet FRET cleavage | Q9P0U3 | AID 624204;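 active = inhibition at least 30% at 10 µM, raw YFP signal under a set limit, fluorescence ratio 0.5 to 1.5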;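 also: 0% = enzyme with DMSO and 100% = no enzyme wells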
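Test system: recombinant human SENP1 catalytic domain, His6-tagged / Medium: pH 8 Tris buffer with EDTA, NaCl, BME, BSA, NP40, catalase / Also added: SUMO1 FRET substrate flanked by Cypet and Ypet, 25 nM / Times: 50 min reaction at room temperature / Signal: FRET, CFP and YFP emission / Control set: no-enzyme low control and enzyme-plus-DMSO high control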
hiPSC survival: increases survival of single human iPS cells; hiPSC single-cell survival, ATPlite luminescence; 100% = ROCK inhibitor wells, 0% = DMSO; survival enhancement, % at 20 µM; hit rate 0.044% among 360,000; AID 602274; in the data active = survival enhancement above about 18%;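 also: cells exposed to compounds for 16 hours before the ATP read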
Cardio protect: protects H9c2 cardiomyocytes from peroxide injury; H2O2 injury protection, ATPLite, 2 h; protection from H2O2 cell death, % at 20 µM; hit rate 0.63% among 360,000;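 active = compounds giving at least 50% protection of heart cells from peroxide-induced death in the single-dose screen, raw or plate-pattern-corrected value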;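 also: 0% = DMSO wells with peroxide and 100% = DMSO wells without peroxide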
FAS TE block: blocks the thioesterase domain of human fatty acid synthase. recombinant FAS-TE, OMFH fluorogenic substrate, fluorescence endpoint. inhibition, % at 15 µM. hit rate 0.67% among 360,000. AID 602261;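 active = compounds whose normalised, plate-corrected inhibition of enzyme fluorescence in the single-dose primary screen is 50% or more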;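 also: 0% = DMSO with enzyme and 100% = substrate without enzyme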
SENP1 conf: SENP1 (human) inhibition, single concentration confirmation | shares compounds with SENP1 inh | recombinant SENP1, CyPet-SUMO1-YPet FRET cleavage | inhibition, % at 10 µM | hit rate 34% among 520; in the data active = inhibition mostly above about 35%, no sharp cut-off; inactive = mostly below about 32%;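 also: 0% = enzyme with DMSO and 100% = no enzyme control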
SENP1 kinetic: SENP1 (human) inhibition, kinetic confirmation; shares compounds with SENP1 inh; recombinant SENP1, CyPet-SUMO1-YPet FRET kinetic cleavage; inhibition, % at 10 µM; hit rate 26% among 520; AID 651690; in the data active = inhibition mostly above about 32%, no sharp cut-off; inactive = mostly below about 29%;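 also: 0% = DMSO with enzyme and 100% = no enzyme substrate only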
Active calls of the source: *; · = not tested or not shown. Hits are enriched below; roughly 4% of the tested compounds scored in any of these assays.

SMILES	NR3A LBD binder	Arrestin-AP2 inh	SENP1 inh	hiPSC survival	Cardio protect	FAS TE block	SENP1 conf	SENP1 kinetic
COc1ncc(-c2ccc(N3C(c4ccc([N+](=O)[O-])cc4)=Cc4ccccc4C3CC(C)=O)cc2)cn1 (centres undefined)	·	·	48*	0	·	39	18	11
Cc1cc(NC(=O)CSc2nc3ccccc3cc2C#N)no1	-2	1	55*	0	-4	-6	60*	50*
O=S1(=O)CC(N2CCC(Cc3ccccc3)CC2)CN1C1CCCCC1 (centres undefined)	·	·	-1	-2	-4	9	·	·
CCCC[C@@H]1CC2=C(C(=O)OC(C)(C)O2)[C@@H](c2ccc(Cl)cc2)O1	·	·	-1	0	·	24	·	·
Cc1ccccc1-n1cc(C(=O)c2cc(Cl)ccc2O)cc(C#N)c1=O	-2	-3	43*	-2	-10	-1	35	24
N#CCC(=O)N/N=C/c1cc([N+](=O)[O-])ccc1N1CCOCC1	-5	-23	1	0	-2	29	·	·
O=C(O)CCCC(=O)Nc1cccc2cccnc12	1	0	34*	0	-1	-6	2	-4
COc1ccc(C(=O)NCCCC2CCCC2)cc1OC1CCN(C(C)C)CC1	·	·	-5	-1	-1	-2	·	·
CCCOC(=O)Nc1nc2ccccc2o1	1	18	30*	-2	-9	-28	2	3
O=C(NCC(F)(F)F)c1ccc(S(=O)(=O)Nc2ccccc2N2CCCC2)cc1	-4	12	30*	14	-1	-10	-2	-7
CCc1ccc2nc(SCC(=O)Nc3ccccc3N3CCOCC3)c(C#N)cc2c1	-1	14	48*	1	-9	9	21	17
COc1ccccc1NC(=O)c1cc2n(n1)C(C(F)(F)F)CC(c1ccc3c(c1)OCO3)N2 (centres undefined)	-1	-5	38*	14	10	30	31	23
CC1(C(=O)NCc2ccco2)Cc2c(-c3ccccc3)ccnc2O1 (centres undefined)	·	·	2	-2	-6	-6	·	·
O=c1[nH]c2cc([N+](=O)[O-])ccc2c2cc(Br)ccc12	·	·	33*	8	15	-4	25	14
Cc1cccc(C)c1NC(=O)C1C(c2ccc3c(c2)OCO3)=Nc2ccccc2N1C(=O)c1cccc2ccccc12 (centres undefined)	·	·	2	·	·	·	·	·
CC(=O)OCC(C)n1[nH]c2ccccc2c1=O (centres undefined)	·	·	4	-2	0	-6	·	·
COc1ccc(C(=O)/C=C/Nc2c(C)n(C)n(-c3ccccc3)c2=O)cc1OC	-4	-18	31*	1	15	-11	-1	4
CN(C)c1ccc(/C=N/NC(=O)C(=O)/C=C2\NC3(CCCC3)Cc3ccccc32)cc1	-3	5	53*	0	-6	35	37*	28
O=C1C(Cl)=C(N2CCCC2)C(=O)N1c1ccc(F)cc1	0	17	35*	0	1	4	11	10
O=c1[nH]c(/C(Cl)=C/c2cc(Cl)ccc2O)nc2cc(Cl)ccc12	39*	5	59*	-1	-6	3	89*	73*
Cc1ccc(SCCC(=O)Nc2ccccc2Br)cc1	1	-20	3	-1	-4	19	·	·
C[C@@H]1CCCCO[C@H](CN(C)Cc2ccc(Cl)c(Cl)c2)[C@H](C)CN([C@@H](C)CO)C(=O)c2cc(NC(=O)Nc3ccc(F)cc3)ccc2O1	·	·	1	-1	-16	29	·	·
C=CCNC(=S)NNC(=O)CSc1nc2ccccc2s1	2	-2	2	0	-5	-4	·	·
CC1=C(C(=O)N2CCOCC2)CC(CC(=O)NC2CCCC2)C(=O)N1CCCN1CCCC1=O (centres undefined)	·	·	-1	5	7	-9	·	·
CN1CCCCC1(C)C(=O)NCc1cc(Cl)ccc1F (centres undefined)	·	·	2	-2	8	-8	·	·
SMILES	NR3A LBD binder	Arrestin-AP2 inh	SENP1 inh	hiPSC survival	Cardio protect	FAS TE block	SENP1 conf	SENP1 kinetic
CCOC(=O)Cn1c(=O)c(-c2cc(Br)ccc2N)nc2ccccc21	-2	-5	86*	0	-13	-40	16	15
O=C1CCC[C@@H]2C[C@@]3(C[C@@H]4CCN1[C@H]24)Nc1cc([N+](=O)[O-])ccc1NC3=NC1CCCCC1	-7	9	70*	-2	2	1	32	23
CCn1cc(C(=O)N2CCCC2)c(=O)c2cc(S(=O)(=O)N3CC(C)CC(C)C3)ccc21 (centres undefined)	-2	23	3	0	-1	-3	·	·
CC(C)C(=O)N1CCC1(C)C(=O)NCc1ccc(F)cc1Cl (centres undefined)	·	·	1	6	-1	-8	·	·
N#CCSc1ccccc1NC(=O)CN1C(=O)C(=O)N(Cc2ccccc2)C1=O	0	39	38*	2	9	-20	14	11
CSc1c(C#N)c(N)nc2sc(C(=O)c3ccccc3)c(N)c12	2	5	65*	0	5	-5	57*	40*
COc1cc(OC)cc(C(=O)Nc2cccc(NC(=O)c3cccs3)c2)c1	·	·	3	-1	6	10	·	·
CC(C)Nc1ccc(C(CC(N)=O)NC(=O)Cc2cccc3ccccc23)cc1[N+](=O)[O-] (centres undefined)	0	-2	41*	2	-8	0	-6	-5
CCC1CCCCN1CCCNS(=O)(=O)c1ccc2c(c1)oc(=O)n2C (centres undefined)	-1	-9	31*	0	4	-24	19	7
COC(=O)C1CC(O)CN1C(=O)Nc1ccccc1 (centres undefined)	-1	2	30*	-1	7	-4	11	5
Cc1nc(-c2ccc(F)cc2)c(CC(=O)N2CCN(S(=O)(=O)c3cccc([N+](=O)[O-])c3)CC2)s1	-3	15	35*	0	0	-1	10	2
Cc1noc(C)c1C(=O)N1CCC1(C)C(=O)NS(=O)(=O)c1cccc(OC(F)F)c1 (centres undefined)	·	·	1	-1	-1	-12	·	·
O=C(CN1CCCC1)NCC12CC3CC(CC(C3)C1)C2	-1	6	-2	1	3	-4	·	·
CSc1nc(N)n2nccc2n1	·	·	-16	0	3	-5	·	·

High-throughput results deposited in PubChem by several laboratories.
